Data set [1] deals with T1, N-acylethanolamine-hydrolyzing acid amidase (Homo sapiens, UniProt Q02083).
T1 sequence (Q02083 whole entry): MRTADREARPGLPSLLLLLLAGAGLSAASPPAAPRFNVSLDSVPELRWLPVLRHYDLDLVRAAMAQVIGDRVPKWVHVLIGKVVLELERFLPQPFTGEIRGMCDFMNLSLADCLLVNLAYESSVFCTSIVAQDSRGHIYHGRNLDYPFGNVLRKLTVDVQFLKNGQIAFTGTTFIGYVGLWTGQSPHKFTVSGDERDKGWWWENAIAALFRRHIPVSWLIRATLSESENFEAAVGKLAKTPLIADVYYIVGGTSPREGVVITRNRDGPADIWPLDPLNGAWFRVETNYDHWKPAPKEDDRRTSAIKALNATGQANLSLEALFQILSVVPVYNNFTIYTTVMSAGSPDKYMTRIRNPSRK
The data set is described as follows: Inhibition of human NAAA expressed in HEK293 cells preincubated for 10 mins followed by N-(4-methyl-2-oxo-chromen-7-yl)-hexadecanamide substrate addition for 50 mins by fluorescence assay. The class given is cell-based.

For a further data set, the species on record is Homo sapiens. In words: Selectivity ratio of IC50 for human acid ceramidase to IC50 for recombinant human NAAA.
The target in the next data set is T2, Acid ceramidase (Homo sapiens, UniProt Q13510).
T2 sequence (Q13510 whole entry): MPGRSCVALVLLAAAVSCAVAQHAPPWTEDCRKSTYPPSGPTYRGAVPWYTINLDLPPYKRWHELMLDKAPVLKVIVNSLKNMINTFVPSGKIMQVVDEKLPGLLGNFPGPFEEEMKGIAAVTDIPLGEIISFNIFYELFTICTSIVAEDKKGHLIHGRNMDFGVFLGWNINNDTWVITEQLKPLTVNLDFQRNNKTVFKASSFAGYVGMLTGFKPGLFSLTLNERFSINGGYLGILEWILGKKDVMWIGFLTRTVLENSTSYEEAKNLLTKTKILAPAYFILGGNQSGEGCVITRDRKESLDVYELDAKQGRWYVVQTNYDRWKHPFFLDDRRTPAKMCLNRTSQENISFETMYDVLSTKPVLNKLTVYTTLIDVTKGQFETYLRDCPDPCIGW
The data set is described as follows: Inhibition of human acid ceramidase by UPLC/MS analysis.

Data set [2] concerns the target T3, Fatty-acid amide hydrolase 1 (Homo sapiens) (UniProt O00519).
T3 sequence (whole entry): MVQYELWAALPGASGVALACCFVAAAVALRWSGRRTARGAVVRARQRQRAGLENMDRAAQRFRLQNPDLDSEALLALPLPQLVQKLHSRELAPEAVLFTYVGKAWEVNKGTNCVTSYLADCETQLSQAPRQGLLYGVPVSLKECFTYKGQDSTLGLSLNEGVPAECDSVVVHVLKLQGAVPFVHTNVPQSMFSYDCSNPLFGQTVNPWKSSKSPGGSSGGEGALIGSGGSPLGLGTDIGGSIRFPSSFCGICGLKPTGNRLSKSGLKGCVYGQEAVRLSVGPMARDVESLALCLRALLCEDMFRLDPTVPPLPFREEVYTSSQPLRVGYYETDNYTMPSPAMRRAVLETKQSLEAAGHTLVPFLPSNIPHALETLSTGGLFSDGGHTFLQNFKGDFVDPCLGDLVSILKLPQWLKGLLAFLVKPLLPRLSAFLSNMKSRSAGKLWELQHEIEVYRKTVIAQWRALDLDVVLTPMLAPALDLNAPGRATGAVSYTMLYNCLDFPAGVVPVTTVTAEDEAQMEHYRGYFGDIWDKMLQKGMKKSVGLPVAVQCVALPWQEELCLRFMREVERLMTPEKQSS
The data set is described as follows: Inhibition of human FAAH at 10 uM by fluorescence assay. A digest of the protocol: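 Enzyme source: membrane pellet (105,000 × g, re-suspended in PBS) from HEK293 cells stably transfected with h-FAAH-1; fluorogenic read-out; percent inhibition at 10 µM from two determinations.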

Data set [3] in a line: Half life in mouse plasma after 2 hrs by LC/MS-MS analysis. The class given is ADME, cell-free.
Data set [4] is described as follows: Half life in mouse liver microsomes preincubated for 15 mins followed by NADPH addition measured after 1 hr by LC/MS-MS analysis. Format: ADME. (In general: Liver microsomes are a subcellular fraction often used to study metabolism.)
Data set [5] in a line: Half life in rat plasma after 2 hrs by LC/MS-MS analysis. The class given is ADME, cell-free.
A short description of data set [6]: Half life in rat liver microsomes preincubated for 15 mins followed by NADPH addition measured after 1 hr by LC/MS-MS analysis. The class given is ADME.
Data set [7] can be described thus: Kinetic solubility of the compound in PBS at pH 7.4 after 24 hrs by UPLC/MS analysis. The class given is physicochemical. The settings on record: read-out: Kinetic_solubility. An outline of the steps: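 Kinetic solubility measured in PBS, pH 7.4; mean of three or more determinations.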
In data set [8] the target is T1, N-acylethanolamine-hydrolyzing acid amidase. In words: Inhibition of human NAAA expressed in HEK293 cells preincubated for 10 mins followed by N-(4-methyl-2-oxo-chromen-7-yl)-hexadecanamide substrate addition for 50 mins by microplate reader analysis.

Each structure is given as a SMILES string. In brackets after ≈: the same amount, converted by molar mass.

A word on the IC50: it is the concentration that inhibits the measured activity by half. Higher therefore signals a need for much substance. For orientation: inhibition means how much of the control response was suppressed. A higher inhibition goes with strong suppression. As a reminder, the half-life is how long it takes for the measured level to halve. High values mean slow loss, low ones fast loss.

For the compound `Cc1ccc(COC(=O)N[C@H]2CNC2=O)cc1`, half-maximal inhibition in data set [1] (IC50) was put at 1.04 µM.

With `O=C(N[C@H]1CNC1=O)OCCCC1CCCCC1`, the IC50 in data set [1] was determined as 0.044 µM.

Regarding `O=C(N[C@H]1CNC1=O)OCCCCC1CCC(F)(F)CC1`, the Ratio IC50 in the data set listed under Homo sapiens amounted to 140. At Acid ceramidase, this compound displayed an IC50 of 10.5 µM. This compound also gave an inhibition in data set [2] of less than 10%. Besides, the half-life was found to be 33 min in data set [3], 34 min in [4], 7 min in [5] and 10 min in data set [6]. Besides, the solubility kinetic at 24 h in data set [7] was more than 250 µM.

Regarding `O=C(N[C@H]1CNC1=O)OCc1ccc2c(c1)OC(F)(F)O2`, the Ratio IC50 in the data set filed under Homo sapiens came out at 365. Besides, the IC50 at Acid ceramidase stood at 8.09 µM. In addition, the inhibition in data set [2] was less than 10%. For the same compound, the half-life in data set [3] is 25 min; in data set [4], 30 min; in [5], more than 120 min; in data set [6] it was 40 min. Also, the solubility kinetic at 24 h in data set [7] is more than 250 µM.

As for `O=C(N[C@H]1CNC1=O)OCCCCc1ccc(C(F)(F)F)cc1`, in data set [1], the IC50 was determined as 0.073 µM.

With `CCCCc1ccc(COC(=O)N[C@H]2CNC2=O)cc1`, the Ratio IC50 in the data set listed under Homo sapiens was determined as 55. The same compound yielded a 50% inhibitory concentration (IC50) against Acid ceramidase of 0.39 µM. In data set [2], this compound returned an inhibition of less than 10%. For the same compound, the half-life was 29 min in data set [3], less than 5 min in data set [4], more than 120 min in [5] and less than 5 min in data set [6]. Besides, the solubility kinetic at 24 h in data set [7] came out at 83 µM (≈ 22.9 µg/mL).

In turn, `CCCOc1ccc(COC(=O)N[C@H]2CNC2=O)cc1` showed an IC50 against Acid ceramidase of 2.41 µM. In addition, the inhibition in data set [2] was less than 10%. The half-life in data set [3] was 31 min; in [4], 11 min; in [5] it was more than 120 min; in [6] it was less than 5 min. For the same compound, the solubility kinetic at 24 h in data set [7] is more than 250 µM.

In data set [1], `O=C(N[C@H]1CNC1=O)OCCCOC1CCCCC1` showed an IC50 of 2.67 µM.

On Acid ceramidase, `O=C(N[C@H]1CNC1=O)OCCCCC1CCCCC1` yielded an IC50 of 6.27 µM. The inhibition in data set [2] was less than 10%. The half-life in data set [3] was 41 min; in data set [4] it was less than 5 min; in data set [5] it was 12 min; in data set [6] it was less than 5 min. Further, the solubility kinetic at 24 h in data set [7] came to 144 µM (≈ 38.6 µg/mL).

Turning to `COc1ccc(CCCCOC(=O)N[C@H]2CNC2=O)cc1`, the IC50 in data set [1] came to 0.52 µM.

In turn, `O=C(N[C@H]1CNC1=O)OCCCCc1ccccc1` displayed a half-maximal inhibitory concentration (IC50) in [1] of 1.11 µM.

Consider `O=C(N[C@H]1CNC1=O)OCc1ccc(C2CCCCC2)cc1`, for which the Ratio IC50 in the data set filed under Homo sapiens came out at 125. At Acid ceramidase, the IC50 came out at 1.51 µM. Moreover, the inhibition in data set [2] was less than 10%. Moreover, the half-life in data set [3] is 57 min; in data set [4], 5 min; in [5] it was 104 min; in data set [6], less than 5 min. Besides, in data set [7], the solubility kinetic at 24 h came out at 51 µM (≈ 15.4 µg/mL).

In data set [8], `CCCCCCCCC(=O)N[C@H]1CNC1=O` displayed a concentration for half-maximal inhibition (IC50) of 0.34 µM.

Consider `O=C(N[C@H]1CNC1=O)OCc1ccc2c(c1)CCC2`, for which the IC50 in data set [1] was 0.13 µM.

The record behind these values is ChEMBL document CHEMBL3769304, “Potent α-amino-β-lactam carbamic acid ester as NAAA inhibitors. Synthesis and structure-activity relationship (SAR) studies” (Eur J Med Chem, 2016).
